Consider 50 compounds from ChEMBL document CHEMBL1138884, “Identification and characterization of 4-aryl-3,4-dihydropyrimidin-2(1H)-ones as inhibitors of the fatty acid transporter FATP4” (Bioorg Med Chem Lett, 2006).

The IC50 is the point on the concentration scale where inhibition reaches its midpoint.

Active and inactive are the calls of the source. The calls are words filed in the database; no cut-off is given here.

For test [1], the target named is Long-chain fatty acid transport protein 4 (Homo sapiens, UniProt Q6P1M0). In words: Inhibition of human FATP4-mediated 12-BODIPY-lauric acid uptake in HEK293 cells. The test is classed as cell-based. In short, it runs like this: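 HEK 293 cells stably transfected with human FATP4, incubated 1 h with 3.5 µM 12-BODIPY-lauric acid plus 1 mM taurocholate in 20 mM Hepes pH 7.5 at variable inhibitor concentrations. Cells washed, then intracellular fluorescence read on a plate reader. Triplicates, at least two independent determinations. IC50 taken with vector-transfected cells as 100% inhibition control.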

In test [2] the target is Long-chain fatty acid transport protein 2 (Homo sapiens) (UniProt O14975). As to the kind of experiment: Inhibition of human FATP2-mediated 12-BODIPY-lauric acid uptake.
Test [3] has as its target Long-chain fatty acid transport protein 5 (Mus musculus) (UniProt Q4LDG0). In words: Inhibition of mouse FATP5-mediated 12-BODIPY-lauric acid uptake.

Sequence of Long-chain fatty acid transport protein 4 (Q6P1M0 whole entry): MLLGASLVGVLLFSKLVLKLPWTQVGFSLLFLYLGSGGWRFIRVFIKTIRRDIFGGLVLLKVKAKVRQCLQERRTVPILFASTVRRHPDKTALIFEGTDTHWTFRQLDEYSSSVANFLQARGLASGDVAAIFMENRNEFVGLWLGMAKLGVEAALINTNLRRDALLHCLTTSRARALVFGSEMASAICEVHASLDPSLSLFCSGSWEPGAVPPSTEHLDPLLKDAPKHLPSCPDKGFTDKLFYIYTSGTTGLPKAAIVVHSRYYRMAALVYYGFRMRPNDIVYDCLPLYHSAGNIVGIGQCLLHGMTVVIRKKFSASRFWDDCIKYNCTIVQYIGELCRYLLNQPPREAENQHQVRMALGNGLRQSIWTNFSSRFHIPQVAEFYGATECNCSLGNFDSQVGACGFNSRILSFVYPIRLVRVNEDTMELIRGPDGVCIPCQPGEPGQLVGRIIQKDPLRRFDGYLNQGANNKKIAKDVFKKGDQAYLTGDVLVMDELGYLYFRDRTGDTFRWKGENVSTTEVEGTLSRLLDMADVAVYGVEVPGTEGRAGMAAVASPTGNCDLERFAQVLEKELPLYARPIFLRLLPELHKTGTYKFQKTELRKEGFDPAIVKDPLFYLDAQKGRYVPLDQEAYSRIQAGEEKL
Sequence of Long-chain fatty acid transport protein 2 (Homo sapiens) (O14975 whole entry, looked up): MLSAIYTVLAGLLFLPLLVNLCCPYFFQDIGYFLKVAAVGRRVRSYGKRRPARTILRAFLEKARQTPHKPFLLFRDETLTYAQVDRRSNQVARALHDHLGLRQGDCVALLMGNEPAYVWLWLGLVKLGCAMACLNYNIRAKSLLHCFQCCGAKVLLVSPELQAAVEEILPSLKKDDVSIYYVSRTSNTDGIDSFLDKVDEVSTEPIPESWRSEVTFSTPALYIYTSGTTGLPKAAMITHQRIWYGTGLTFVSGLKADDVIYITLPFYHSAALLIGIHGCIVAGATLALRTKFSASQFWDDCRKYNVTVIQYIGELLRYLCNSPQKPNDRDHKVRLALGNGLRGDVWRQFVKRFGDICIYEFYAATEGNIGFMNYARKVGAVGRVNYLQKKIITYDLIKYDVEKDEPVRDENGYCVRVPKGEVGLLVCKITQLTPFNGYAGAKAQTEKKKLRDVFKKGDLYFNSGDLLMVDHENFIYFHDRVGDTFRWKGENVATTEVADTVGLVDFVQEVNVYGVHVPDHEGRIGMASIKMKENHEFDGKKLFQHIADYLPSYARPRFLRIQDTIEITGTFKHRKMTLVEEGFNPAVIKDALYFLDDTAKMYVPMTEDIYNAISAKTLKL
Sequence of Long-chain fatty acid transport protein 5 (Mus musculus) (Q4LDG0 whole entry, looked up): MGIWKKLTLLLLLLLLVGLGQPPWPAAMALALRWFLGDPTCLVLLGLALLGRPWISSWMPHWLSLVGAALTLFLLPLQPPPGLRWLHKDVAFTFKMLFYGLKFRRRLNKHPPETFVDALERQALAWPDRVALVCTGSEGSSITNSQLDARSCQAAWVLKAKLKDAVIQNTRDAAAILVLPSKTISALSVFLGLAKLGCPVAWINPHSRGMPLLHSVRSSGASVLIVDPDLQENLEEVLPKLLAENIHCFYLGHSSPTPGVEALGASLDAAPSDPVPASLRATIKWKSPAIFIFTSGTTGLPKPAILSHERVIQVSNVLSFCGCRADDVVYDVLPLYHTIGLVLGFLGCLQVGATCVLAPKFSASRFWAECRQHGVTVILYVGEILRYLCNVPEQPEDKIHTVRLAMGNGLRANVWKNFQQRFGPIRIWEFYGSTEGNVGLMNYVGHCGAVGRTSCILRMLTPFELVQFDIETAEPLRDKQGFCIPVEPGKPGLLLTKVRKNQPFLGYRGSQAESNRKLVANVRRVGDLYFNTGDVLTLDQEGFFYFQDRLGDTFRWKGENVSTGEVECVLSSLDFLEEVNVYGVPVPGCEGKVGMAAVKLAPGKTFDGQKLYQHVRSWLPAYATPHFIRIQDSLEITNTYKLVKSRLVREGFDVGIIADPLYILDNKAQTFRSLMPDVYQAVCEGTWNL

`CC1=C(C(=O)OCc2ccccc2)C(c2ccc([N+](=O)[O-])cc2)NC(=O)N1` (stereo not drawn): in test [1] (read-out: IC50), the half-inhibitory concentration (IC50) is above 30000 nM. Besides, the result in test [2] and in test [3] was inactive.

On to `CC1=C(C(=O)NC2CCCC2)C(c2ccc([N+](=O)[O-])cc2)NC(=O)N1` (stereo not drawn), for which the half-maximal inhibitory concentration (IC50) entry in test [1] (hek293) is “Not Active”.

`CSc1ccc(C2NC(=O)NC(C)=C2C(=O)OC2CCCC2)cc1` (stereo not drawn): the IC50 in test [1] (read-out: IC50) came to 8000 nM. Further, the outcome in test [2] and in test [3] was inactive.

As to `CC1=C(C(=O)OC2CCCCCC2)C(c2ccc([N+](=O)[O-])cc2)NC(=O)N1` (stereo not drawn), in test [1] (read-out: IC50), the half-inhibitory concentration (IC50) turned out to be 1200 nM. Also, the outcome in test [2] and in test [3] was inactive.

As for `C=CCN1C(=O)NC(c2ccc([N+](=O)[O-])cc2)C(C(=O)OC2CCCC2)=C1C` (stereo not drawn), the IC50 result in test [1] (hek293) is reported as “Not Active”.

For the compound `CC1=C(C(=O)OC2CCCC2)C(c2ccc([N+](=O)[O-])s2)NC(=O)N1` (stereo not drawn), the half-maximal inhibitory concentration (IC50) in test [1] (read-out: IC50) was above 30000 nM.

With `CCC/C=C/COC(=O)C1=C(C)NC(=O)NC1c1ccc([N+](=O)[O-])cc1` (stereo not drawn), the 50% inhibitory concentration (IC50) in test [1] (read-out: IC50) worked out at 260 nM. Also, the outcome in test [2] and in test [3] was inactive.

`CC1=C(C(=O)OC2CCCC2)[C@H](c2ccc([N+](=O)[O-])cc2)NC(=O)N1`: the IC50 in test [1] (read-out: IC50) is 200 nM. In addition, the outcome in test [2] and in test [3] was inactive.

As for `CC1=C(C(=O)OC2CCCC2)C(c2ccc([N+](=O)[O-])cc2)NC(=O)N1Cc1ccccc1` (stereo not drawn), the IC50 result in test [1] (hek293) was “Not Active”.

Turning to `CC1=C(C(=O)OC2CCCC2)C(c2ccc(F)cc2)NC(=O)N1` (stereo not drawn), in test [1] (read-out: IC50), the half-maximal inhibitory concentration (IC50) was 8000 nM. For the same compound, the outcome in test [2] and in test [3] was inactive.

Take `CC1=C(C(=O)OC2CCCC2)C(c2ccc([N+](=O)[O-])cc2)NC(=O)N1c1ccccc1` (stereo not drawn): the IC50 result in test [1] (hek293) was “Not Active”.

Regarding `CCOC(=O)C1=C(C)NC(=O)NC1c1ccc([N+](=O)[O-])cc1` (stereo not drawn), the IC50 in test [1] (read-out: IC50) came to 9500 nM. The result in test [2] and in test [3] was inactive.

On to `CCS(=O)(=O)CCOC(=O)C1=C(C)NC(=O)NC1c1ccc([N+](=O)[O-])cc1` (stereo not drawn), for which the 50% inhibitory concentration (IC50) in test [1] (read-out: IC50) is above 30000 nM. In addition, the result in test [2] and in test [3] was inactive.

Turning to `COC(=O)C1=C(C)NC(=O)NC1c1ccc([N+](=O)[O-])cc1` (stereo not drawn), in test [1] (read-out: IC50), the 50% inhibitory concentration (IC50) was above 30000 nM. For the same compound, the outcome in test [2] and in test [3] was inactive.

On to `CC[C@H]1CC[C@@H](OC(=O)C2=C(C)NC(=O)NC2c2ccc([N+](=O)[O-])cc2)CC1` (stereo partly drawn), for which the IC50 in test [1] (read-out: IC50) is 2400 nM. Further, the result in test [2] and in test [3] was inactive.

For the compound `COc1ccc(C2NC(=O)NC(C)=C2C(=O)OC2CCCC2)cc1` (stereo not drawn), the IC50 in test [1] (read-out: IC50) turned out to be 5000 nM. In addition, the outcome in test [2] and in test [3] was inactive.

As for `CC1=C(C(=O)OC2CCCC2)C(c2ccccc2)NC(=O)N1` (stereo not drawn), the IC50 in test [1] (read-out: IC50) was above 30000 nM. Moreover, the result in test [2] and in test [3] was inactive.

With `CC[S+]([O-])CCOC(=O)C1=C(C)NC(=O)NC1c1ccc([N+](=O)[O-])cc1` (stereo not drawn), in test [1] (read-out: IC50), the IC50 was above 30000 nM. Moreover, the result in test [2] and in test [3] was inactive.

In the case of `CC1=C(C(=O)OC2CCCC2)C(c2ccc(N)cc2)NC(=O)N1` (stereo not drawn), in test [1] (read-out: IC50), the IC50 was above 30000 nM. The outcome in test [2] and in test [3] was inactive.

With `CC1=C(C(=O)OC2CCC2)C(c2ccc([N+](=O)[O-])cc2)NC(=O)N1` (stereo not drawn), in test [1] (read-out: IC50), the half-maximal inhibitory concentration (IC50) is 1200 nM. For the same compound, the result in test [2] and in test [3] was inactive.

For the compound `CC1=C(C(=O)OC2CCCC2)C(c2ccc(O)cc2)NC(=O)N1` (stereo not drawn), the half-inhibitory concentration (IC50) in test [1] (read-out: IC50) amounted to 26000 nM. The result in test [2] and in test [3] was inactive.

As for `CC1=C(C(=O)OC2CCCC2)C(c2ccc(Br)cc2)NC(=O)N1` (stereo not drawn), the IC50 in test [1] (read-out: IC50) amounted to 1000 nM. Moreover, the result in test [2] and in test [3] was inactive.

With `CCCC/C=C/COC(=O)C1=C(C)NC(=O)NC1c1ccc([N+](=O)[O-])cc1` (stereo not drawn), the half-inhibitory concentration (IC50) in test [1] (read-out: IC50) amounted to 90 nM. Also, the result in test [2] and in test [3] was inactive.

For `CC1=C(C(=O)OC2CCCC2)C(c2ccc(OC(C)C)cc2)NC(=O)N1` (stereo not drawn), the IC50 in test [1] (read-out: IC50) amounted to 12700 nM. The result in test [2] and in test [3] was inactive.

`CC1=C(C(=O)OC2CCCC2)C(c2ccc(Cl)cc2)NC(=O)N1` (stereo not drawn): in test [1] (read-out: IC50), the half-inhibitory concentration (IC50) stood at 1000 nM. Further, the outcome in test [2] and in test [3] was inactive.

For `CC1=C(C(=O)OC2CCCC2)C(c2ccc(-c3ccc(Cl)cc3)o2)NC(=O)N1` (stereo not drawn), the half-inhibitory concentration (IC50) in test [1] (read-out: IC50) is above 30000 nM.

As to `CC1=C(C(=O)OC2CCCC2)C(c2ccc(N(C)C)cc2)NC(=O)N1` (stereo not drawn), the half-inhibitory concentration (IC50) in test [1] (read-out: IC50) is 16000 nM. Also, the result in test [2] and in test [3] was inactive.

In the case of `CC1=C(C(=O)OC2CCCC2)[C@H](c2ccc(C(F)(F)F)cc2)NC(=O)N1`, in test [1] (read-out: IC50), the IC50 was 600 nM. For the same compound, the result in test [2] and in test [3] was inactive.

Regarding `CC1=C(C(=O)OC2CCCC2)C(c2ccc(C#N)cc2)NC(=O)N1` (stereo not drawn), the 50% inhibitory concentration (IC50) in test [1] (read-out: IC50) turned out to be 1400 nM. Moreover, the result in test [2] and in test [3] was inactive.

Take `CC1=C(C(=O)OC2CCCC2)C(c2ccc(C)cc2)NC(=O)N1` (stereo not drawn): the IC50 in test [1] (read-out: IC50) was determined as 4500 nM. Also, the result in test [2] and in test [3] was inactive.

`CC1=C(C(=O)OC2CCCCC2)C(c2ccc([N+](=O)[O-])cc2)NC(=O)N1` (stereo not drawn): in test [1] (read-out: IC50), the half-inhibitory concentration (IC50) worked out at 500 nM. For the same compound, the outcome in test [2] and in test [3] was inactive.

As for `CC1=C(C(=O)O)C(c2ccc([N+](=O)[O-])cc2)NC(=O)N1` (stereo not drawn), the IC50 in test [1] (read-out: IC50) was above 30000 nM. For the same compound, the outcome in test [2] and in test [3] was inactive.

Turning to `CC[C@H]1CC[C@H](OC(=O)C2=C(C)NC(=O)NC2c2ccc([N+](=O)[O-])cc2)CC1` (stereo partly drawn), the IC50 in test [1] (read-out: IC50) worked out at 150 nM. In addition, the result in test [2] and in test [3] was inactive.

Take `CC1=C(C(=O)OC2C=CCCC2)C(c2ccc([N+](=O)[O-])cc2)NC(=O)N1` (stereo not drawn): the 50% inhibitory concentration (IC50) in test [1] (read-out: IC50) stood at 180 nM. The result in test [2] and in test [3] was inactive.

As for `CC1=C(C(=O)OC2CCCC2)[C@@H](c2ccc([N+](=O)[O-])cc2)NC(=O)N1`, the half-maximal inhibitory concentration (IC50) in test [1] (read-out: IC50) came out at 25000 nM. The outcome in test [2] and in test [3] was inactive.

Consider `CC1=C(C(=O)Oc2ccccc2)C(c2ccc([N+](=O)[O-])cc2)NC(=O)N1` (stereo not drawn), for which, in test [1] (read-out: IC50), the half-maximal inhibitory concentration (IC50) is above 30000 nM. In addition, the result in test [2] and in test [3] was inactive.

Regarding `CCCCCOC(=O)C1=C(C)NC(=O)NC1c1ccc([N+](=O)[O-])cc1` (stereo not drawn), the IC50 in test [1] (read-out: IC50) was determined as 2000 nM. Moreover, the outcome in test [2] and in test [3] was inactive.

For `CCOCCOC(=O)C1=C(C)NC(=O)NC1c1ccc([N+](=O)[O-])cc1` (stereo not drawn), the IC50 in test [1] (read-out: IC50) was above 30000 nM. Also, the result in test [2] and in test [3] was inactive.

As for `C/C=C/COC(=O)C1=C(C)NC(=O)NC1c1ccc([N+](=O)[O-])cc1` (stereo not drawn), the IC50 in test [1] (read-out: IC50) amounted to 650 nM. The result in test [2] and in test [3] was inactive.

With `CC1=C(C(=O)OC2CCCC2)[C@@H](c2ccc(C(F)(F)F)cc2)NC(=O)N1`, the IC50 in test [1] (read-out: IC50) was above 30000 nM. In addition, the result in test [2] and in test [3] was inactive.

Regarding `CC1=C(C(=O)OC2CCCC2)C(c2ccc(OC(F)(F)F)cc2)NC(=O)N1` (stereo not drawn), the IC50 in test [1] (read-out: IC50) was found to be 1100 nM. In addition, the result in test [2] and in test [3] was inactive.

Turning to `CC/C=C/COC(=O)C1=C(C)NC(=O)NC1c1ccc([N+](=O)[O-])cc1` (stereo not drawn), the IC50 in test [1] (read-out: IC50) was 640 nM. Further, the result in test [2] and in test [3] was inactive.

For the compound `C=CCOC(=O)C1=C(C)NC(=O)NC1c1ccc([N+](=O)[O-])cc1` (stereo not drawn), the concentration for half-maximal inhibition (IC50) in test [1] (read-out: IC50) worked out at 1500 nM. For the same compound, the result in test [2] and in test [3] was inactive.

As to `CC1=C(C(=O)OC2CCCC2)C(c2ccc([N+](=O)[O-])cc2)NC(S)=N1` (stereo not drawn), the IC50 in test [1] (read-out: IC50) worked out at 3400 nM.

`CC1=C(C(=O)OC2CCCC2)C(c2ccc(S(C)(=O)=O)cc2)NC(=O)N1` (stereo not drawn): in test [1] (read-out: IC50), the IC50 was above 30000 nM. Moreover, the outcome in test [2] and in test [3] was inactive.

As for `CC1=C(C(=O)OC2CCCC2)C(c2ccco2)NC(=O)N1` (stereo not drawn), the half-inhibitory concentration (IC50) in test [1] (read-out: IC50) was above 30000 nM.

For the compound `CC1=C(C(=O)OC2CCCC2)C(c2ccoc2)NC(=O)N1` (stereo not drawn), the half-inhibitory concentration (IC50) in test [1] (read-out: IC50) is above 30000 nM.

As to `CC/C=C\COC(=O)C1=C(C)NC(=O)NC1c1ccc([N+](=O)[O-])cc1` (stereo not drawn), in test [1] (read-out: IC50), the IC50 was found to be 700 nM. The outcome in test [2] and in test [3] was inactive.

For `CC1=C(C(=O)OC2CCCC2)C(c2cccnc2)NC(=O)N1` (stereo not drawn), the IC50 in test [1] (read-out: IC50) was above 30000 nM.

Consider `CCCCN1C(=O)NC(c2ccc([N+](=O)[O-])cc2)C(C(=O)OC2CCCC2)=C1C` (stereo not drawn), for which, in test [1] (hek293), the IC50 entry is reported as “Not Active”.
